ChEMBL document CHEMBL1121573, “2-(Aminomethyl)phenols, a new class of saluretic agents. 1. Effects of nuclear substitution” (J Med Chem, 1980)

Columns and labels:
Canis familiaris [1] = test: Salidiuretic activity in dog following i.v. dosing at 5 mg/kg; assay type: functional, Canis lupus familiaris, Urine; parameters: unit not given beside the values; conditions: route intravenous
Summary of the method: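 Conditioned female mongrel dogs, postabsorptive, got a 500 mL oral water load 1 h before pentobarbital anesthesia (30 mg/kg iv). After replicate 15-min control collections, compound was given as an iv stat injection.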

Canis familiaris [2] = test: Compound administered intravenously at a dose of 5 mg/kg was evaluated for salidiuretic activity measured as sodium ion excretion in Dog; Value ranges from 100-249; assay type: ADME, organism-based, Canis lupus familiaris, Urine; parameters: dose 5 mg/kg, route intravenous; conditions: in vivo, iv
Summary of the method: (§1)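 Conditioned female mongrel dogs, postabsorptive, water-loaded (500 mL po) 1 h before sodium pentobarbital anesthesia (30 mg/kg iv). Bladder catheter; creatinine 4 g sc; phosphate–mannitol buffer pH 7.4 infused (3.0 mL/min) throughout. […] Urine Na+ measured; response scored 0–6.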

Rattus norvegicus [3] = test: Evaluated for salidiuretic activity measured as sodium ion excretion in Rat, administered orally at a dose of 50 mg/kg; assay type: functional, Urine; parameters: unit not given beside the values; conditions: route oral
Summary of the method: (§2)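 Female Charles-River rats (150–170 g), overnight on sugar diet with water ad libitum. Compound dissolved in DMF, diluted with water containing Tween 80 (final 4% DMF), given po in 5.0 mL; concurrent vehicle placebo. Three rats per metabolism cage; 0–5 h urine analysed for Na+, K+, Cl-. Values: mequiv × 100 per cage, geometric means of three cages per dose; scored 0–6 by Na+.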

[4] = Compound administered orally at a dose of 5 mg/kg was evaluated for salidiuretic activity measured as sodium ion excretion in Rat; assay type: organism-based; parameters: dose 5 mg/kg; conditions: Urine; summary of the method: as §2
[5] = Evaluated for salidiuretic activity measured as sodium ion excretion in Rat, administered orally at a dose of 16.5 mg/kg; assay type: organism-based; parameters: dose 16.5 mg/kg; conditions: Urine; summary of the method: as §2
Rattus norvegicus [6] = test: Compound administered orally at a dose of 81 mg/kg was evaluated for salidiuretic activity measured as sodium ion excretion in Rat; assay type: ADME, organism-based, Urine; parameters: dose 81 mg/kg, route oral; unit not given beside the values; conditions: in vivo, po; summary of the method: as §2
Canis familiaris [7] = test: Compound administered intravenously at a dose of 5 mg/kg was evaluated for salidiuretic activity measured as sodium ion excretion in Dog; Value ranges from 800-899; assay type: ADME, organism-based, Canis lupus familiaris, Urine; parameters: dose 5 mg/kg, route intravenous; unit not given beside the values; conditions: in vivo, iv; summary of the method: as §1
Canis familiaris [8] = test: Compound administered intravenously at a dose of 5 mg/kg was evaluated for salidiuretic activity measured as sodium ion excretion in Dog; assay type: ADME, organism-based, Canis lupus familiaris, Urine; parameters: dose 5 mg/kg, route intravenous; conditions: in vivo, iv; summary of the method: as §1
Canis familiaris [9] = test: Compound administered intravenously was evaluated for salidiuretic activity measured as sodium ion excretion in Dog; Value ranges from 0-99; assay type: ADME, organism-based, Canis lupus familiaris, Urine; conditions: in vivo, iv; summary of the method: as §1
Canis familiaris [10] = test: Compound administered intravenously was evaluated for salidiuretic activity measured as sodium ion excretion in Dog; Value ranges from 250-399; assay type: ADME, organism-based, Canis lupus familiaris, Urine; conditions: in vivo, iv; summary of the method: as §1
Rattus norvegicus [11] = test: Compound administered orally at a dose of 1 mg/kg was evaluated for salidiuretic activity measured as sodium ion excretion in Rat; conditions: in vivo, po
Canis familiaris [12] = test: Compound administered intravenously at a dose of 5 mg/kg was evaluated for salidiuretic activity measured as sodium ion excretion in Dog; Value ranges from 0-99; assay type: ADME, organism-based, Canis lupus familiaris, Urine; parameters: dose 5 mg/kg, route intravenous; conditions: in vivo, iv; summary of the method: as §1

SMILES	Diuretic activity (Rattus norvegicus [3])	Diuretic activity [4]	Diuretic activity [5]	Diuretic activity (Rattus norvegicus [6])	further results
CC(C)(c1ccccc1)c1ccc(O)c(CN)c1.Cl	–	–	–	–	Diuretic activity (Canis familiaris [1]): 250
CCc1c(Cl)c(C)c(Cl)c(O)c1CN.Cl	1.2	0.3	0.5	1.5	Diuretic activity (Canis familiaris [2]): 100
Cc1cc(CN)c(O)c(C(C)(C)C)c1.Cl	–	–	–	–	Diuretic activity (Canis familiaris [2]): 100
Cl.NCc1cc(I)cc(I)c1O	2.4	0.5	1.4	2.9	Diuretic activity (Canis familiaris [7]): 800
CCC(C)c1cc(I)c(O)c(CN)c1.Cl (stereo unspecified)	2.4	0.5	1.4	2.9	Diuretic activity (Canis familiaris [8]): > 900
Cl.NCc1cc(Cl)c(Cl)c(Cl)c1O	3.3	1.4	2.7	–	Diuretic activity (Canis familiaris [1]): 250
Cl.NCc1cc(Cl)cc(F)c1O	–	–	–	–	Diuretic activity (Canis familiaris [1]): 250
CC(C)(C)CC(C)(C)c1cc(Cl)c(O)c(CN)c1.Cl	–	–	–	–	Diuretic activity (Canis familiaris [9]): 0
NCc1cc(Cl)ccc1O	1.2	0.3	0.5	1.5	Diuretic activity (Canis familiaris [1]): 250
CCCc1cc(CN)c(O)c(OC)c1.Cl	–	–	–	–	Diuretic activity (Canis familiaris [1]): 250
Cc1cc(Cl)c(Cl)c(CN)c1O.Cl	–	–	–	–	Diuretic activity (Canis familiaris [10]): 250
CC(C)(C)c1cc(CN)c(O)c(C(F)(F)F)c1.Cl	3.3	1.4	2.7	–	Diuretic activity (Canis familiaris [7]): 800
Cc1cc(Cl)c(O)c(CN)c1.Cl	1.8	0.4	0.6	2.4	Diuretic activity (Canis familiaris [2]): 100
Br.Cc1c(O)c(CN)c(Cl)c(C)c1Cl	<0.2	–	–	< 0.3	Diuretic activity (Canis familiaris [2]): 100
CC(C)c1cc(Cl)c(O)c(CN)c1.Cl	3.6	2.6	3.3	–	Diuretic activity (Canis familiaris [8]): > 900; Diuretic activity (Rattus norvegicus [11]): 0.7
CCCCc1cc(I)c(O)c(CN)c1.Cl	<0.2	–	–	< 0.3	Diuretic activity (Canis familiaris [2]): 100
Cl.NCc1cc(-c2ccccc2)cc(Cl)c1O	–	–	–	–	Diuretic activity (Canis familiaris [10]): 250
C=C(CC)C(=O)c1ccc(OCC(=O)O)c(Cl)c1Cl [ETHACRYNIC ACID]	<0.3	–	–	< 0.3	Diuretic activity (Canis familiaris [8]): > 900
Cl.NCc1c(O)c(Cl)cc(Cl)c1O	1.2	0.3	0.5	1.5	Diuretic activity (Canis familiaris [9]): 0
Cc1cc(Cl)c(C)c(CN)c1O.Cl	–	–	–	–	Diuretic activity (Canis familiaris [9]): 0
CC(=O)c1cc(C(C)(C)C)cc(CN)c1O.Cl	–	–	–	–	Diuretic activity (Canis familiaris [10]): 250
CCCCc1ccc(O)c(CN)c1.Cl	<0.3	–	–	< 0.3	Diuretic activity (Canis familiaris [12]): 0
Cc1c(Cl)cc(CN)c(O)c1C.Cl	–	–	–	–	Diuretic activity (Canis familiaris [9]): 0

SMILES	Diuretic activity (Rattus norvegicus [3])	Diuretic activity [4]	Diuretic activity [5]	Diuretic activity (Rattus norvegicus [6])	further results
Cl.NCc1cc(Cl)cc(-c2ccccc2)c1O	–	–	–	–	Diuretic activity (Canis familiaris [1]): 250
CCOc1cc(Cl)c(O)c(CN)c1.Cl	–	–	–	–	Diuretic activity (Canis familiaris [10]): 250
CC(C)(C)c1cc(Br)c(O)c(CN)c1.Cl	3.9	3.6	4.2	–	Diuretic activity (Canis familiaris [8]): > 900; Diuretic activity (Rattus norvegicus [11]): 2.1
Cc1cc(Cl)cc(CN)c1O.Cl	–	–	–	–	Diuretic activity (Canis familiaris [2]): 100
CCC(C)(C)c1cc(I)c(O)c(CN)c1.Cl	2.4	0.5	1.4	2.9	Diuretic activity (Canis familiaris [7]): 800
CC(C)(C)c1cc(F)c(O)c(CN)c1.Cl	3.3	1.4	2.7	–	Diuretic activity (Canis familiaris [8]): > 900
Cc1c(C)c(C)c(CN)c(O)c1C.Cl	2.4	0.5	1.4	2.9	Diuretic activity (Canis familiaris [1]): 250
CCc1cc(CN)c(O)c(CN)c1.Cl	–	–	–	–	Diuretic activity (Canis familiaris [12]): 0
Cl.NCc1c(O)c(Cl)cc(Cl)c1F	3.3	1.4	2.7	–	Diuretic activity (Canis familiaris [7]): 800
COc1c(Cl)c(OC)c(CN)c(O)c1I.Cl	3.3	1.4	2.7	–	Diuretic activity (Canis familiaris [7]): 800
CC(C)(C)c1cc(O)c(CN)c(C(C)(C)C)c1.Cl	–	–	–	–	Diuretic activity (Canis familiaris [12]): 0
CCCc1cc(CN)c(O)c(CCC)c1.Cl	–	–	–	–	Diuretic activity (Canis familiaris [1]): 250
Cl.NCc1c(O)c(Cl)c(Cl)c(Cl)c1Cl	3.3	1.4	2.7	–	Diuretic activity (Canis familiaris [1]): 250
Cc1c(Cl)ccc(O)c1CN.Cl	–	–	–	–	Diuretic activity (Canis familiaris [1]): 250
COc1cc(Cl)c(OC)c(CN)c1O.Cl	–	–	–	–	Diuretic activity (Canis familiaris [10]): 250
Cc1cc(O)c(CN)c(C)c1C.Cl	–	–	–	–	Diuretic activity (Canis familiaris [9]): 0
CCOC(=O)c1cc(I)c(O)c(CN)c1.Cl	1.8	–	–	2.4	Diuretic activity (Canis familiaris [1]): 250
COc1cc(Cl)c(Cl)c(CN)c1O.Cl	1.2	0.3	0.5	1.5	Diuretic activity (Canis familiaris [2]): 100
Cl.NCc1cc(Cl)cc(I)c1O	1.8	0.4	0.6	2.4	Diuretic activity (Canis familiaris [7]): 800
CCCc1cc(C(C)(C)C)cc(CN)c1O.Cl	–	–	–	–	Diuretic activity (Canis familiaris [9]): 0
CCC(C)c1cc(Cl)c(O)c(CN)c1.Cl (stereo unspecified)	3.6	2.6	3.3	–	Diuretic activity (Rattus norvegicus [11]): 0.7; Diuretic activity (Canis familiaris [7]): 800
COc1cc(C)cc(CN)c1O.Cl	–	–	–	–	Diuretic activity (Canis familiaris [2]): 100
CCCc1ccc(O)c(CN)c1.Cl	–	–	–	–	Diuretic activity (Canis familiaris [1]): 250

SMILES	Diuretic activity (Rattus norvegicus [3])	Diuretic activity [4]	Diuretic activity [5]	Diuretic activity (Rattus norvegicus [6])	further results
COc1c(C(C)(C)C)cc(Cl)c(O)c1CN.Cl	–	–	–	–	Diuretic activity (Canis familiaris [10]): 250
CC(C)Cc1cc(I)c(O)c(CN)c1.Cl	1.2	0.3	0.5	1.5	Diuretic activity (Canis familiaris [2]): 100
Cc1c(Cl)c(C)c(CN)c(O)c1Cl.Cl	3.3	1.4	2.7	–	–
CC(C)(C)c1c(Cl)cc(CN)c(O)c1Cl.Cl	2.4	0.5	1.4	2.9	Diuretic activity (Canis familiaris [1]): 250
Cc1c(Cl)c(C)c(CN)c(O)c1CN.Cl.Cl	<0.2	–	–	< 0.3	–
CCCCc1cc(C)c(O)c(CN)c1.Cl	–	–	–	–	Diuretic activity (Canis familiaris [2]): 100
CCCc1cc(Cl)c(O)c(CN)c1.Cl	3.3	1.4	2.7	–	Diuretic activity (Canis familiaris [8]): > 900
CCc1cc(Cl)c(O)c(CN)c1.Cl	3.3	1.4	2.7	–	Diuretic activity (Canis familiaris [8]): > 900
Cc1cc(N)c(C)c(CN)c1O.Cl.Cl	–	–	–	–	Diuretic activity (Canis familiaris [9]): 0
CC(C)(C)c1cc(CN)c(O)c(Oc2ccc(Cl)cc2)c1.Cl	1.8	0.4	0.6	2.4	Diuretic activity (Canis familiaris [2]): 100
CCCCCC(C)c1cc(C)c(O)c(CN)c1.Cl (stereo unspecified)	–	–	–	–	Diuretic activity (Canis familiaris [10]): 250
Cl.NCc1cc(Cl)cc(C(=O)O)c1O	–	–	–	–	Diuretic activity (Canis familiaris [1]): 250
COc1c(C(C)(C)C)cc(I)c(O)c1CN.Cl	2.4	0.5	1.4	2.9	Diuretic activity (Canis familiaris [7]): 800
COc1c(C)c(OC)c(CN)c(O)c1Cl	–	–	–	–	Diuretic activity (Canis familiaris [10]): 250
Cl.NCc1cc(CN)c(Cl)c(Cl)c1O	–	–	–	–	Diuretic activity (Canis familiaris [9]): 0
Cc1c(Br)c(C)c(CN)c(O)c1Br.Cl	3.3	1.4	2.7	–	Diuretic activity (Canis familiaris [7]): 800
NCc1c(O)ccc(Cl)c1Cl	1.2	0.3	0.5	1.5	Diuretic activity (Canis familiaris [1]): 250
Cl.NCc1cc(F)cc(Cl)c1O	–	–	–	–	Diuretic activity (Canis familiaris [12]): 0
Cc1cc(C)c(O)c(CN)c1C.Cl	1.8	0.4	0.6	2.4	Diuretic activity (Canis familiaris [1]): 250
CC(C)(C)c1cc(CN)c(O)c(C(C)(C)C)c1	–	–	–	–	Diuretic activity (Canis familiaris [9]): 0
Cc1c(Cl)c(C(C)(C)C)c(Cl)c(O)c1CN.Cl	2.4	0.5	1.4	2.9	–
